# In ChEMBL document CHEMBL1157406, “Cytotoxic metabolites from the fungal endophyte Alternaria sp. and their subsequent detection in its host plant Polygonum senegalense” (J Nat Prod, 2008):
# How the values were obtained:
# Aurora kinase B = Aurora kinase B (Homo sapiens, UniProt Q96GD4); test: Inhibition of recombinant Aurora B
# Procedure, shortened: (§1)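 Purified recombinant kinase, 50 µL reaction. 1 µM [γ-33P]-ATP with substrate; compound added in 10% DMSO. Tested over several concentrations; IC50 in g/mL.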
# [1] = molecular target: Mitogen-activated protein kinase kinase kinase 8 (Homo sapiens, UniProt P41279); test: Inhibition of recombinant COT
# Focal adhesion kinase 1 = Focal adhesion kinase 1 (Homo sapiens, UniProt Q05397); test: Inhibition of recombinant FAK; procedure, shortened: as §1
# [2] = molecular target: Cyclin-dependent kinase 2 (Homo sapiens, UniProt P24941); test: Inhibition of recombinant CDK2/CycA; procedure, shortened: as §1
# [3] = molecular target: Casein kinase II subunit alpha (Homo sapiens, UniProt P68400); test: Inhibition of recombinant CK2alpha1; procedure, shortened: as §1
# [4] = molecular target: T1, Serine/threonine-protein kinase PLK4 (Homo sapiens, UniProt O00444); test: Inhibition of recombinant SAK
# T1 sequence (O00444 whole entry): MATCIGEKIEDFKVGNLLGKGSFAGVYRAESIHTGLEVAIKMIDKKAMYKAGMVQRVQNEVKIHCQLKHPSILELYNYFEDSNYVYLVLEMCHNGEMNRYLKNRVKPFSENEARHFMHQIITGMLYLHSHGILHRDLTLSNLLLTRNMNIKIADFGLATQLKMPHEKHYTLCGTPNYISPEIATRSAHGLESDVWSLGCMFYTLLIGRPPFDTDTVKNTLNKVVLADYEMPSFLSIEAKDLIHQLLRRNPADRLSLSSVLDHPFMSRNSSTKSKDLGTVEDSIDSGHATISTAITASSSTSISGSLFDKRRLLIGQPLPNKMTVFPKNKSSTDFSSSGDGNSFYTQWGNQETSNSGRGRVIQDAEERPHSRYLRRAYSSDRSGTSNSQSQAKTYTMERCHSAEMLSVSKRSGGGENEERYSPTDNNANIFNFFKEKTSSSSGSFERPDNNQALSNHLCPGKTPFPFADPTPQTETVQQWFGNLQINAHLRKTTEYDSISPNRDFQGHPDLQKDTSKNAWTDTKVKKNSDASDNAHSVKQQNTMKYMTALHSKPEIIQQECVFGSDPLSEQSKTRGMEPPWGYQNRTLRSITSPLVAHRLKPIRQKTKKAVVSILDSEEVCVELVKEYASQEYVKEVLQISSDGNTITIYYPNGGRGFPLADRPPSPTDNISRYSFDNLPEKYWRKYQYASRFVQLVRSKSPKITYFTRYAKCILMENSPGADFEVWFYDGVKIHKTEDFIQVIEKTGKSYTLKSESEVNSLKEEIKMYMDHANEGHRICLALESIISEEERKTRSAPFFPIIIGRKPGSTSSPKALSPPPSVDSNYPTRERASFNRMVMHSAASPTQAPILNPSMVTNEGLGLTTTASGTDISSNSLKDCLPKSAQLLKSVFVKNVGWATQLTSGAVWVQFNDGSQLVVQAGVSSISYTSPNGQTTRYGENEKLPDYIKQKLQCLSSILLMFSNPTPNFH
# [5] = molecular target: Serine/threonine-protein kinase PLK1 (Homo sapiens, UniProt P53350); test: Inhibition of recombinant PLK1; procedure, shortened: as §1
# [6] = molecular target: T2, NUAK family SNF1-like kinase 1 (Homo sapiens, UniProt O60285); test: Inhibition of recombinant ARK5
# T2 sequence (O60285 whole entry): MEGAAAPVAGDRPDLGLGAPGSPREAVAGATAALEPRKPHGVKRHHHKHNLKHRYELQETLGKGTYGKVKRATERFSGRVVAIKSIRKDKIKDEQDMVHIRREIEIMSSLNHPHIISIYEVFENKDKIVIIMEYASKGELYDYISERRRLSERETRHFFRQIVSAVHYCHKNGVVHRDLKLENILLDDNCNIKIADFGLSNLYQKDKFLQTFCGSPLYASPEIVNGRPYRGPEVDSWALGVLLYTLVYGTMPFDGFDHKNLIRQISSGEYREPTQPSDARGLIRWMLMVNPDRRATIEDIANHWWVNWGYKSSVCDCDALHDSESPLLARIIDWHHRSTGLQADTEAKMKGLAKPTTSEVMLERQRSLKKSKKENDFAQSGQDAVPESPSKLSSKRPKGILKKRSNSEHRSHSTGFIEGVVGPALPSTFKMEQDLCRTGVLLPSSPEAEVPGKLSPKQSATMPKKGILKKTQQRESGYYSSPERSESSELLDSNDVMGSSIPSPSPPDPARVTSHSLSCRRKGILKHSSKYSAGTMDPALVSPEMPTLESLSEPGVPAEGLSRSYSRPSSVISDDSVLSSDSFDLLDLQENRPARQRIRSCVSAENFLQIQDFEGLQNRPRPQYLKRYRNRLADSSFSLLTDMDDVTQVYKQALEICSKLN
# [7] = molecular target: Hepatocyte growth factor receptor (Homo sapiens, UniProt P08581); test: Inhibition of recombinant MET
# [8] = molecular target: Cyclin-dependent kinase 4/cyclin D1 (Homo sapiens, UniProt P11802); test: Inhibition of recombinant CDK4/CycD1; procedure, shortened: as §1
# Chain of Cyclin-dependent kinase 4/cyclin D1 (P11802 whole entry): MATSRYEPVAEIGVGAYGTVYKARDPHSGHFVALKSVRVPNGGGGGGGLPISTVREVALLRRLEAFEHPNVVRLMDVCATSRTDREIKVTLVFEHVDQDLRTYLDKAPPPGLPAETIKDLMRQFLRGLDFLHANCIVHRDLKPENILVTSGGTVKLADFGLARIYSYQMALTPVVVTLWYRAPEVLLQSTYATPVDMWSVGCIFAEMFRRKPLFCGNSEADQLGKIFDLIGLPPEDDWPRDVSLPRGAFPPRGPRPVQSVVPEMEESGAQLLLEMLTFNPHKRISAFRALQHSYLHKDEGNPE
# Chain of Cyclin-dependent kinase 4/cyclin D1 (P24385 whole entry, further chain): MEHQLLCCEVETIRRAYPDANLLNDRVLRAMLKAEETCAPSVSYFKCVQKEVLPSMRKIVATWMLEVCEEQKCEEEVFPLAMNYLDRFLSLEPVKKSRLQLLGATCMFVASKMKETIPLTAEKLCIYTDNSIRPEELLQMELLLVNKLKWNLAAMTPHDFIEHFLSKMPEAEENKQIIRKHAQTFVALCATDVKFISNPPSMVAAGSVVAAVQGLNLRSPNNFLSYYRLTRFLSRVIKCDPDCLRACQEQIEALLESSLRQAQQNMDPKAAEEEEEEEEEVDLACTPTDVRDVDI
# Chain of Serine/threonine-protein kinase PLK1 (P53350 whole entry): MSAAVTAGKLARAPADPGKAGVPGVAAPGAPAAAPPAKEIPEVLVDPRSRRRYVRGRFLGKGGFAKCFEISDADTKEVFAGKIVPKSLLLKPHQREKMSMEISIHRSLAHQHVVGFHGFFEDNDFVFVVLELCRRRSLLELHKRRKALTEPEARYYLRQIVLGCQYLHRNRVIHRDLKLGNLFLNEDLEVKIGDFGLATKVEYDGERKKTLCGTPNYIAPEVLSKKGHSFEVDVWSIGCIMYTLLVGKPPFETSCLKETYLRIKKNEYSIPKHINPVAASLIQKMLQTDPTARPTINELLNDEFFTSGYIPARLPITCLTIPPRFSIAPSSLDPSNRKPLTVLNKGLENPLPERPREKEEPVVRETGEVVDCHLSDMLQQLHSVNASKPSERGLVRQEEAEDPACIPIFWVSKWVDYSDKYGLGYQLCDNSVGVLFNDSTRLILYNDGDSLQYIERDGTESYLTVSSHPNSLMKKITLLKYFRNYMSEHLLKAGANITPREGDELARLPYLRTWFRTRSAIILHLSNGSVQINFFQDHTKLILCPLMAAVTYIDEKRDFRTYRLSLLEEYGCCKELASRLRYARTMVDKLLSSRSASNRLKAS
# Chain of Focal adhesion kinase 1 (Q05397 whole entry): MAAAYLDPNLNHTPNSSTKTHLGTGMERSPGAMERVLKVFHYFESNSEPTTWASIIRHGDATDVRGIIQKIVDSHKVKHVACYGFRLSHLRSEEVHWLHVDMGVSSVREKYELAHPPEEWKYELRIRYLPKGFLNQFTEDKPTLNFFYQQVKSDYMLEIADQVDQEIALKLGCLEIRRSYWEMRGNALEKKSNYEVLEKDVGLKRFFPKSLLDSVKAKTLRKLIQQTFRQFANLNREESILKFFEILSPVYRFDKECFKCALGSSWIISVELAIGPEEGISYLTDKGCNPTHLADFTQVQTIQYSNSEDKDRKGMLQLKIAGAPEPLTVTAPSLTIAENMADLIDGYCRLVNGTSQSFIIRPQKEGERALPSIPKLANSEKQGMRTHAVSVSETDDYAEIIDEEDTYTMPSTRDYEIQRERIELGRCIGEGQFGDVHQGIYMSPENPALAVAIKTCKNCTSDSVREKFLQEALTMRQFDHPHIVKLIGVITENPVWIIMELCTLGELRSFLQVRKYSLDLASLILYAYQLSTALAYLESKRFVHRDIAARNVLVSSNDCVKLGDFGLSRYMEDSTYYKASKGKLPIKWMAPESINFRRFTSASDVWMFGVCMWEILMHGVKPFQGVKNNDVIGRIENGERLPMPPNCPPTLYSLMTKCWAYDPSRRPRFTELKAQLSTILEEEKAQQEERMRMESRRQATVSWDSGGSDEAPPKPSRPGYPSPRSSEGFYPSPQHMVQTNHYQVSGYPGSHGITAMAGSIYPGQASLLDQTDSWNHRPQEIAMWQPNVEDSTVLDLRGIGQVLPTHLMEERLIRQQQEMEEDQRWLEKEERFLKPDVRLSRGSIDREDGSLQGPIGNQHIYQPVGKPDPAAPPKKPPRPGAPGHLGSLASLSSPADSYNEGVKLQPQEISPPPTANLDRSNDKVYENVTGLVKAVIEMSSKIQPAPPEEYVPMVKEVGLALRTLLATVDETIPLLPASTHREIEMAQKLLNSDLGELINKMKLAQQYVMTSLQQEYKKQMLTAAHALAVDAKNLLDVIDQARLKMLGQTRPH
# Chain of Casein kinase II subunit alpha (P68400 whole entry): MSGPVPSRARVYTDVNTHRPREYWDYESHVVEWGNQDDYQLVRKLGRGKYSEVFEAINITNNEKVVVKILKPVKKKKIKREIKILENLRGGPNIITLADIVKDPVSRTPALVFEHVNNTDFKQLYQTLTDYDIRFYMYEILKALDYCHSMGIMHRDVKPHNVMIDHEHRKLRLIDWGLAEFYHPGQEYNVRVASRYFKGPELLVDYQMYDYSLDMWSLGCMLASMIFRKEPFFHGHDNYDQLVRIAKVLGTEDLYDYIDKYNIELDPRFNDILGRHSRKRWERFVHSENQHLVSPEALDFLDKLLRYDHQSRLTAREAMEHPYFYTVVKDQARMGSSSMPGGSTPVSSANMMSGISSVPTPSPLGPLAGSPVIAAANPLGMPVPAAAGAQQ
# Chain of Hepatocyte growth factor receptor (P08581 whole entry): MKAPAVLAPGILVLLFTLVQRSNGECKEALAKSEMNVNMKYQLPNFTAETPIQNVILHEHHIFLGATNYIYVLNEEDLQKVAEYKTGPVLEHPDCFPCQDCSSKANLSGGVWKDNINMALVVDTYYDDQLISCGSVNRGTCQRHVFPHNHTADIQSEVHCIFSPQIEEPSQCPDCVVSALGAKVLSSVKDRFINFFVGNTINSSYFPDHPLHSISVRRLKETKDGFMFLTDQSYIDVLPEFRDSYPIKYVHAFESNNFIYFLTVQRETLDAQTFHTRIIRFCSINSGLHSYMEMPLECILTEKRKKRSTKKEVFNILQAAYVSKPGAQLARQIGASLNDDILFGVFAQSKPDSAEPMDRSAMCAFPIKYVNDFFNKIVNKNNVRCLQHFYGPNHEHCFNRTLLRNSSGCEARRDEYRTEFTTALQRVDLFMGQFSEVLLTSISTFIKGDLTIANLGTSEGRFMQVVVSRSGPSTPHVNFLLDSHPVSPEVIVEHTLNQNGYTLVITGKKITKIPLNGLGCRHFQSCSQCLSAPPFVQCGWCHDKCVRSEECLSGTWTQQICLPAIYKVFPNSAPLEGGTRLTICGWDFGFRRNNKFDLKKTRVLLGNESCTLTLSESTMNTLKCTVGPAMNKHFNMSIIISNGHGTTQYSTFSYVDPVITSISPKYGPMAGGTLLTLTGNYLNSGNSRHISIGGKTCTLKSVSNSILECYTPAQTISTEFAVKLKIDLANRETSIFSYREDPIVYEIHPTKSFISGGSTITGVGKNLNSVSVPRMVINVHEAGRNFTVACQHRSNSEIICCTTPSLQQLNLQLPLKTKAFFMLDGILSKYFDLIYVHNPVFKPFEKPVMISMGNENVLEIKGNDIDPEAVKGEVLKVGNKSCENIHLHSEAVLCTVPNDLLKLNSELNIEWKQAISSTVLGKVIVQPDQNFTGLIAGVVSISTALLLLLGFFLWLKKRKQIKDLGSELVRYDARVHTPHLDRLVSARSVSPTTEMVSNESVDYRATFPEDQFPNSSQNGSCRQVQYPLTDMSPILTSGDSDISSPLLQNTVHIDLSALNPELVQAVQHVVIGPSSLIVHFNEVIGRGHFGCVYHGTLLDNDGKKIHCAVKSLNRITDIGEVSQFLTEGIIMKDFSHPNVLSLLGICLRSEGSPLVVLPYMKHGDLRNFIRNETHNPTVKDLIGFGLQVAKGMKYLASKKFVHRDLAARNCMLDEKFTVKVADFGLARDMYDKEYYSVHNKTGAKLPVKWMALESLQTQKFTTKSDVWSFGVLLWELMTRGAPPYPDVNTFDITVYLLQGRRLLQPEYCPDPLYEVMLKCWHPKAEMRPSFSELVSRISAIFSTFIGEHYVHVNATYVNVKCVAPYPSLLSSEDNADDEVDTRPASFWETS
# Chain of Mitogen-activated protein kinase kinase kinase 8 (P41279 whole entry): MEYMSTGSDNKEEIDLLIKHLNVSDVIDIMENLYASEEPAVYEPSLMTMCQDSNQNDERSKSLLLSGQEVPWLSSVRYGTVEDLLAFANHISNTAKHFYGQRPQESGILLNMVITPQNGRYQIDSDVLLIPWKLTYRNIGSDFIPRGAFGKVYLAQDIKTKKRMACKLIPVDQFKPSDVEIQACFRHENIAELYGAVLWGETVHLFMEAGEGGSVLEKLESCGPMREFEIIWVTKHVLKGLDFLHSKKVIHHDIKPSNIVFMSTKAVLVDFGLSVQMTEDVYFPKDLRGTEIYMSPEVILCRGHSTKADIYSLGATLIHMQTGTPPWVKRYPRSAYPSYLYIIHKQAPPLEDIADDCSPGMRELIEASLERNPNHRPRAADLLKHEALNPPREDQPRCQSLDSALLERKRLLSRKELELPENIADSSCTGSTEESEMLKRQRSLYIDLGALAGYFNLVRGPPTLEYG
# Chain of Aurora kinase B (Q96GD4 whole entry): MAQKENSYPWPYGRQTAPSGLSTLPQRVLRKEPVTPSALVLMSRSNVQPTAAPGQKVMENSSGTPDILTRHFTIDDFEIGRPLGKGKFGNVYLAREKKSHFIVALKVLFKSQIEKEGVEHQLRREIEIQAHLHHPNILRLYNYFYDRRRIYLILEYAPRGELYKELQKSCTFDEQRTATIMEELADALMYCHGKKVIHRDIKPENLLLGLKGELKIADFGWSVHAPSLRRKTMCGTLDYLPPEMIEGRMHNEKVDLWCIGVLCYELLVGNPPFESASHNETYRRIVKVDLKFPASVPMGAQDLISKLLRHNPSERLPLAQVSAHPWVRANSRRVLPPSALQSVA
Structure (SMILES),IC50 (Aurora kinase B),IC50 [1] [×10⁻⁵ g/ml],IC50 (Focal adhesion kinase 1) [×10⁻⁵ g/ml],IC50 [2] [×10⁻⁵ g/ml],IC50 [3] [×10⁻⁵ g/ml],IC50 [4],IC50 [5] [×10⁻⁵ g/ml],IC50 [6],IC50 [7] [×10⁻⁵ g/ml],IC50 [8] [µM],IC50 (Aurora kinase B; read-out: IC50 (converted)) [µM],IC50 ([1]; read-out: IC50 (converted)) [µM],IC50 (Focal adhesion kinase 1; read-out: IC50 (converted)) [µM],IC50 ([2]; read-out: IC50 (converted)) [µM],IC50 ([4]; read-out: IC50 (converted)) [µM],IC50 ([5]; read-out: IC50 (converted)) [µM],IC50 ([6]; read-out: IC50 (converted)) [µM],IC50 ([7]; read-out: IC50 (converted)) [µM],IC50 ([3]; read-out: IC50 (converted)) [µM]
COc1cc(O)c2c(c1)-c1cc(O)c(O)cc1COC2=O [ALTERLACTONE],> 1 ×10⁻⁵ g/ml,> 1,> 1,> 1,> 1,> 1 ×10⁻⁵ g/ml,> 1,> 1 ×10⁻⁵ g/ml,> 1,,,,,,,,,,
COc1cc(O)c2c(=O)oc3cc(O)cc(C)c3c2c1,,,,,> 1,,,,,7.71,4.77,9.55,32.7,13.2,9.18,30.1,14.7,,
COc1cc(O)c(C(=O)O)c(-c2cc(O)c(O)cc2C)c1 [ALTENUSIN],,,> 1,> 1,> 1,,,,,15.5,3.79,30.3,,,11,24.5,22.7,14.8,
COc1cc(O)c(C(=O)O)c(C2=C(C)C[C@@H](O)C2=O)c1 [ALTERNARIENONIC ACID],,> 1,> 1,> 1,> 1,,> 1,,,,10.8,,,,8.98,,14.4,33.8,
Cc1cc(O)cc2oc(=O)c3c(O)cc(O)cc3c12 [ALTERNARIOL],4.2 ×10⁻⁷ g/ml,,,,,9.6 ×10⁻⁷ g/ml,,9.5 ×10⁻⁷ g/ml,,9.29,,31,9.29,12.8,,26.7,,20.9,7.75
